≈ marks a conversion by molar mass, not a printed value. Non-standard residues stand in square brackets, D forms with d. Residues, ends and D or L forms follow the SMILES beside them. Orn = NCCC[C@H](N)C(=O)O
Assays:
Escherichia coli = assay: Antimicrobial activity against Escherichia coli DSM 1103 after 22 hrs by resazurin dye based spectrophotometry; format: functional; settings: DSM 1103, 22 h
Procedure, shortened: (§1)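 2-fold broth microdilution in Mueller–Hinton medium; peptide stocks 1024 μg/mL in 50% ethanol. Exponential-phase cultures diluted to OD550 0.2, then 1:100 (B. subtilis) or 1:1000 (E. coli), giving 5 × 10^5 CFU/mL per well. Incubated 22 h, 37 °C, static; then resazurin (0.2 mg/mL solution) added for 2 h at 37 °C, read visually and spectrophotometrically. Tested in both photoforms.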

Bacillus subtilis = assay: Antimicrobial activity against Bacillus subtilis DSM 347 after 22 hrs by resazurin dye based spectrophotometry; format: functional; settings: DSM 347, 22 h; procedure, shortened: as §1
[1] = Hemolytic activity against human RBC assessed as hemolysis after 30 mins by colorimetric method; format: ADME, cell-based, Erythrocyte; settings: human red blood cells (erythrocytes)
Procedure, shortened: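 Human erythrocytes washed twice in isotonic 172 mM Tris-HCl, pH 7.6; peptides dissolved in DMSO, diluted in buffer, two independent 10-step 2-fold series from 256 or 192 μg/mL. HC50 extrapolated as 50% hemolysis concentration.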

[2] = Selective ratio of HC50 for human RBC to IC50 for human HeLa cells; format: toxicity; settings: human red blood cells versus HeLa cells
Procedure, shortened: (§2)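 Ratio of HC50 (RBC) to HeLa IC50 or to MIC against B. subtilis or E. coli; values measured in mg/mL and recalculated to μM, 2-fold dilution without curve fitting, accuracy within a factor of 2.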

HeLa = assay: Cytotoxicity against human HeLa cells assessed as reduction in cell viability after 24 hrs by MTT assay; format: functional, cell-based
Procedure, shortened: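 HeLa cells seeded at about 5 × 10^4 cells/mL in DMEM with 10% FBS, 2 mM glutamine, gentamicin; 24 h adaptation (37 °C, 5% CO2), then 24 h peptide exposure. MTT 4 h, formazan in DMSO read at 570 nm. 2-fold series 256–0.5 (open) or 512–1 μg/mL (closed), four repetitions; IC50 extrapolated from killing curves. Closed form handled in dim light.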

[3] = Therapeutic index, ratio of HC50 for human RBC to MIC for Bacillus subtilis DSM 347; format: toxicity; settings: human red blood cells versus Bacillus subtilis DSM 347; procedure, shortened: as §2
[4] = Therapeutic index, ratio of HC50 for human RBC to MIC for Escherichia coli DSM 1103; format: toxicity; settings: human red blood cells versus Escherichia coli DSM 1103; procedure, shortened: as §2

MIC (Escherichia coli) [µM] | MIC (Bacillus subtilis) [µM] | Structure (SMILES) | HC50 at 0.5 h [1] [µM] | selectivity ratio [2] | IC50 (HeLa) [µM] | selectivity ratio [3] | selectivity ratio [4]
186 (≈ 257 µg/mL) | 1 (≈ 1.38 µg/mL) | CCCCN1C(=O)[C@@H](Cc2ccccc2)NC(=O)[C@H](CC(C)C)NC(=O)[C@H](CCCN)NC(=O)[C@H]([C@@H](C)CC)NC(=O)C2=CC3=C4CCCC4=C4C=C(S[C@]4(C)[C@@]3(C)S2)C(=O)[C@H]2CCCN2C(=O)[C@H](CC(C)C)NC(=O)[C@H](CCCN)NC(=O)[C@H]([C@@H](C)CC)NC(=O)[C@@H]1CC(C)C | 13 | 1 | 13 | 13 | 0.1
195 (≈ 256 µg/mL) | 12 (≈ 15.8 µg/mL) | CC(C)[C@@H]1NC(=O)[C@H](CCCN)NC(=O)[C@H]([C@H](O)C(C)C)NC(=O)C2=CC3=C4CCCC4=C4C=C(S[C@]4(C)[C@@]3(C)S2)C(=O)[C@H]2CCCN2C(=O)[C@H](C(C)C)NC(=O)[C@H](CCCN)NC(=O)[C@H]([C@H](O)C(C)C)NC(=O)[C@@H]2CCCN2C(=O)[C@@H](Cc2ccccc2)NC1=O | 160 | 0.5 | 293 | 13.3 | 0.8
92 (≈ 127 µg/mL) | 4 (≈ 5.52 µg/mL) | Cc1sc2cc1C1=C(CCC1)c1cc(sc1C)C(=O)[C@H]1CCCN1C(=O)[C@H](Cc1ccc(O)cc1)NC(=O)[C@H](CCCN)NC(=O)[C@H](C(C)C)NC(=O)[C@@H]1CCCN1C(=O)[C@@H](Cc1ccccc1)NC(=O)[C@H](Cc1ccc(O)cc1)NC(=O)[C@H](CCCN)NC(=O)[C@H](C(C)C)NC2=O | 4 | 0.2 | 23 | 1 | –
200 (≈ 257 µg/mL) | 13 (≈ 16.7 µg/mL) | CC(C)[C@@H]1NC(=O)[C@H](CCCN)NC(=O)[C@H]([C@H](O)C(C)C)NC(=O)C2=CC3=C4CCCC4=C4C=C(S[C@]4(C)[C@@]3(C)S2)C(=O)[C@H]2CCCN2C(=O)[C@H](C(C)C)NC(=O)[C@H](CCCN)NC(=O)[C@H](C(C)C)NC(=O)[C@@H]2CCCN2C(=O)[C@@H](Cc2ccccc2)NC1=O | 351 | 1.2 | 300 | 27 | 1.8
200 (≈ 257 µg/mL) | 25 (≈ 32.1 µg/mL) | CC(C)[C@@H]1NC(=O)C2=CC3=C4CCCC4=C4C=C(S[C@]4(C)[C@@]3(C)S2)C(=O)[C@H]2CCCN2C(=O)[C@H]([C@H](O)C(C)C)NC(=O)[C@H](CCCN)NC(=O)[C@H](C(C)C)NC(=O)[C@@H]2CCCN2C(=O)[C@@H](Cc2ccccc2)NC(=O)[C@H](C(C)C)NC(=O)[C@H](CCCN)NC1=O | 200 | 0.7 | 300 | 8 | 1
96 (≈ 266 µg/mL) | 6 (≈ 16.6 µg/mL) | CC(C)[C@@H]1NC(=O)[C@H](CCCN)NC(=O)[C@H]([C@H](O)C(C)C)NC(=O)C2=CC3=C4CCCC4=C4C=C(S[C@]4(C)[C@@]3(C)S2)C(=O)[C@H]2CCCN2C(=O)[C@H](C(C)C)NC(=O)[C@H](CCCN)NC(=O)[C@H](C(C)C)NC(=O)[C@H](CCCn2cc(COCc3cn(CCC[C@H]4C(=O)N[C@@H](C(C)C)C(=O)N[C@@H](CCCN)C(=O)N[C@@H](C(C)C)C(=O)N5CCC[C@@H]5C(=O)C5=CC6=C7CCCC7=C7C(=CS[C@]7(C)[C@@]6(C)S5)C(=O)N[C@@H]([C@H](O)C(C)C)C(=O)N[C@@H](CCCN)C(=O)N[C@@H](C(C)C)C(=O)N[C@H](Cc5ccccc5)C(=O)N4C)nn3)nn2)N(C)C(=O)[C@@H](Cc2ccccc2)NC1=O | 10 | 0.2 | 48 | 1.7 | 0.1
48 (≈ 133 µg/mL) | 3 (≈ 8.32 µg/mL) | Cc1sc2cc1C1=C(CCC1)c1cc(sc1C)C(=O)[C@H]1CCCN1C(=O)[C@H](C(C)C)NC(=O)[C@H](CCCN)NC(=O)[C@H](C(C)C)NC(=O)[C@H](CCCn1cc(COCc3cn(CCC[C@H]4C(=O)N[C@@H](C(C)C)C(=O)N[C@@H](CCCN)C(=O)N[C@@H](C(C)C)C(=O)N5CCC[C@@H]5C(=O)c5cc(c(C)s5)C5=C(CCC5)c5cc(sc5C)C(=O)N[C@@H]([C@H](O)C(C)C)C(=O)N[C@@H](CCCN)C(=O)N[C@@H](C(C)C)C(=O)N[C@H](Cc5ccccc5)C(=O)N4C)nn3)nn1)N(C)C(=O)[C@@H](Cc1ccccc1)NC(=O)[C@H](C(C)C)NC(=O)[C@H](CCCN)NC(=O)[C@H]([C@H](O)C(C)C)NC2=O | 1 | – | 24 | 0.3 | –
23 (≈ 61.7 µg/mL) | 1 (≈ 2.68 µg/mL) | Cc1sc2cc1C1=C(CCC1)c1cc(sc1C)C(=O)[C@H]1CCCN1C(=O)[C@H](C(C)C)NC(=O)[C@H](CCCN)NC(=O)[C@H](C(C)C)NC(=O)[C@@H]1CCCN1C(=O)[C@@H](Cc1ccccc1)NC(=O)[C@H](C(C)C)NC(=O)[C@H](CCCN)NC(=O)[C@H](CCCn1cc(COCc3cn(CCC[C@@H]4NC(=O)c5cc(c(C)s5)C5=C(CCC5)c5cc(sc5C)C(=O)[C@H]5CCCN5C(=O)[C@H](C(C)C)NC(=O)[C@H](CCCN)NC(=O)[C@H](C(C)C)NC(=O)[C@@H]5CCCN5C(=O)[C@@H](Cc5ccccc5)NC(=O)[C@H](C(C)C)NC(=O)[C@H](CCCN)NC4=O)nn3)nn1)NC2=O | 1 | – | 23 | 1 | –
– | – | CC(C)C[C@@H]1NC(=O)[C@H](CCCN)NC(=O)[C@H](C(C)C)NC(=O)[C@@H]2CCCN2C(=O)[C@@H](Cc2ccccc2)NC(=O)[C@H](CC(C)C)NC(=O)[C@H](CCCN)NC(=O)[C@H](C(C)C)NC(=O)[C@@H]2CCCN2C(=O)[C@@H](Cc2ccccc2)NC1=O (cyclo(V[Orn]L[dF]PV[Orn]L[dF]P)) [listing 1 of 2 here] | 10.5 | – | 3.5 | – | –

Structure (SMILES) | MIC (Escherichia coli) [µM] | MIC (Bacillus subtilis) [µM] | HC50 at 0.5 h [1] [µM] | selectivity ratio [2] | IC50 (HeLa) [µM] | selectivity ratio [3] | selectivity ratio [4]
CC[C@H](C)[C@@H]1NC(=O)c2cc(c(C)s2)C2=C(CCC2)c2cc(sc2C)C(=O)[C@H]2CCCN2C(=O)[C@H]([C@@H](C)CC)NC(=O)[C@H](CCCN)NC(=O)[C@H](CC(C)C)NC(=O)[C@H](CC(C)C)N(C)C(=O)[C@@H](Cc2ccccc2)NC(=O)[C@H]([C@@H](C)CC)NC(=O)[C@H](CCCN)NC1=O | 96 (≈ 129 µg/mL) | 2 (≈ 2.68 µg/mL) | 3 | 1 | 3 | 1.5 | –
Cc1sc2cc1C1=C(CCC1)c1cc(sc1C)C(=O)[C@H]1CCCN1C(=O)[C@H](C(C)C)NC(=O)[C@H](CCCN)NC(=O)[C@H]([C@H](O)C(C)C)NC(=O)[C@@H]1CCCN1C(=O)[C@@H](Cc1ccccc1)NC(=O)[C@H](C(C)C)NC(=O)[C@H](CCCN)NC(=O)[C@H]([C@H](O)C(C)C)NC2=O | 98 (≈ 129 µg/mL) | 3 (≈ 3.94 µg/mL) | 160 | 2.6 | 61 | 53.3 | 1.6
CCCCN1C(=O)[C@@H](Cc2ccccc2)NC(=O)[C@H](CC(C)C)NC(=O)[C@H](CCCN)NC(=O)[C@H]([C@@H](C)CC)NC(=O)c2cc(c(C)s2)C2=C(CCC2)c2cc(sc2C)C(=O)[C@H]2CCCN2C(=O)[C@H](CC(C)C)NC(=O)[C@H](CCCN)NC(=O)[C@H]([C@@H](C)CC)NC(=O)[C@@H]1CC(C)C | 93 (≈ 128 µg/mL) | 12 (≈ 16.6 µg/mL) | 3 | 0.8 | 4 | 0.3 | –
Cc1sc2cc1C1=C(CCC1)c1cc(sc1C)C(=O)[C@H]1CCCN1C(=O)[C@H](C(C)C)NC(=O)[C@H](CCCN)NC(=O)[C@H](C(C)C)NC(=O)[C@@H]1CCCN1C(=O)[C@@H](Cc1ccccc1)NC(=O)[C@H](C(C)C)NC(=O)[C@H](CCCN)NC(=O)[C@H]([C@H](O)C(C)C)NC2=O | 100 (≈ 128 µg/mL) | 2 (≈ 2.57 µg/mL) | 56 | 2.2 | 25 | 28 | 0.6
Cc1sc2cc1C1=C(CCC1)c1cc(sc1C)C(=O)[C@H]1CCCN1C(=O)[C@H](CC(C)C)NC(=O)[C@H](CCCCN)NC(=O)[C@H](C(C)C)NC(=O)[C@H](CCCCN)NC(=O)[C@H](CC(C)C)NC(=O)[C@@H]1CCCN1C(=O)[C@@H](Cc1ccccc1)NC(=O)[C@H](C(C)C)NC(=O)[C@H](CCCCN)NC(=O)[C@H](CC(C)C)NC(=O)[C@H](CCCCN)NC(=O)[C@H](C(C)C)NC2=O | 36 (≈ 64 µg/mL) | 9 (≈ 16 µg/mL) | < 1 | 0.2 | 5 | 0.1 | –
Cc1sc2cc1C1=C(CCC1)c1cc(sc1C)C(=O)[C@H]1CCCN1C(=O)[C@H]([C@H](O)C(C)C)NC(=O)[C@H](CCCN)NC(=O)[C@H](C(C)C)NC(=O)[C@@H]1CCCN1C(=O)[C@@H](Cc1ccccc1)NC(=O)[C@H](C(C)C)NC(=O)[C@H](CCCN)NC(=O)[C@H](C(C)C)NC2=O | 100 (≈ 128 µg/mL) | 2 (≈ 2.57 µg/mL) | 39 | 1.3 | 31 | 25 | 0.4
CC(C)C[C@@H]1NC(=O)[C@H](CCCN)NC(=O)[C@H](C(C)C)NC(=O)[C@@H]2CCCN2C(=O)[C@@H](Cc2ccccc2)NC(=O)[C@H](CC(C)C)NC(=O)[C@H](CCCN)NC(=O)[C@H](C(C)C)NC(=O)[C@@H]2CCCN2C(=O)[C@@H](Cc2ccccc2)NC1=O (cyclo(V[Orn]L[dF]PV[Orn]L[dF]P)) [listing 2 of 2 here] | 28 (≈ 32 µg/mL) | 1.8 (≈ 2.05 µg/mL) | – | – | – | – | –
